ChEMBL document CHEMBL1944542, “Coumarin polysulfides inhibit cell growth and induce apoptosis in HCT116 colon cancer cells” (2012)
The source made the active and inactive calls. No cut-off for these calls is given here.

Columns and labels:
HCT-116 [1] = assay: Cytotoxicity against human HCT116 cells expressing p53 assessed as reduction in cell viability at 100 to 200 uM after 24 hrs by MTT assay; assay type: functional, cell-based
How it was run: (§1)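 p53-positive HCT116 cells kept in McCoy's 5A with 10% FCS at 37 °C and 5% CO2. Seeded at 1 x 10^4 per well and incubated overnight. Treated at 12.5–200 µM, DMSO-dissolved, for 8, 24 or 48 h, with 0.05% DMSO control. MTT (5 mg/ml) added for the final 1 h at 37 °C. Formazan dissolved in SDS/DMSO/acetic acid and absorbance read at 595 nm. Means ± SD, n = 3.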

HCT-116 [2] = assay: Induction of apoptosis in human HCT116 cells assessed as PARP cleavage at 50 uM from 24 to 72 hrs by Western blotting; assay type: functional, cell-based
How it was run: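 HCT116 cells exposed to 50 µM for 24, 48 and 72 h, with 0.05% DMSO control. RIPA lysates (75 µg) run on 7.5% SDS-PAGE and transferred to PVDF. Anti-PARP blot, with nucleolin as loading control. Cleavage read as the 116 kDa band converting to 89 kDa.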

HCT-116 [3] = assay: Cell cycle arrest in human HCT116 cells assessed as accumulation at G1 phase at 25 uM after 24 hrs using propidium iodide staining by cytofluorometry (reference value: 62.34%); assay type: functional
HCT-116 [4] = assay: Induction of apoptosis in human HCT116 cells assessed as decrease in bcl-2 level by Western blotting; assay type: functional, cell-based; conditions: TDE = time-dependent effect
How it was run: (§2)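 HCT116 cells left untreated or exposed for 0.5–24 h. 50 µg protein separated on 12.5% SDS-PAGE and transferred to PVDF. bcl-2, bax or cytochrome c antibodies applied at 1:1000 overnight at 4 °C, with GAPDH loading control. For cytochrome c, cytosolic extracts were made by snap-freezing PBS-resuspended cells and clearing at 12500×g.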

HCT-116 [5] = assay: Cytotoxicity against human HCT116 cells expressing p53 assessed as cell viability at 50 uM after 48 hrs by MTT assay; assay type: functional; conditions: HCT-116, 48 h, read-out: Activity; how it was run: as §1
HCT-116 [6] = assay: Cell cycle arrest in human HCT116 cells assessed as accumulation at G2/M phase at 25 uM after 24 hrs using propidium iodide staining by cytofluorometry (reference value: 23.45%); assay type: functional
HCT-116 [7] = assay: Induction of apoptosis in human HCT116 cells assessed as increase in bax level by Western blotting; assay type: functional, cell-based; conditions: TDE = time-dependent effect; how it was run: as §2
HCT-116 [8] = assay: Cell cycle arrest in human HCT116 cells assessed as accumulation at G1 phase at 50 uM after 24 hrs using propidium iodide staining by cytofluorometry (reference value: 62.34%); assay type: functional
HCT-116 [9] = assay: Induction of apoptosis in human HCT116 cells assessed as increase in caspase 3/7 activation at 50 uM from 24 to 48 hrs by Western blotting; assay type: functional, cell-based
How it was run: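 HCT116 cells treated with 0 or 50 µM for 24 and 48 h. Lysed on ice in Tris/MgCl2/NP-40/DTT buffer. Separated on 12.5% SDS-PAGE and probed with caspase 3 antibody for full-length protein and cleavage products. Representative of at least 3 blots.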

[10] = biological target: T1, M-phase inducer phosphatase 1 (Homo sapiens) (UniProt P30304); assay: Inhibition of recombinant human GST-tagged cdc25A phosphatase activity using 3-O-methyl fluorescein phosphate at 100 uM
T1 sequence (whole entry): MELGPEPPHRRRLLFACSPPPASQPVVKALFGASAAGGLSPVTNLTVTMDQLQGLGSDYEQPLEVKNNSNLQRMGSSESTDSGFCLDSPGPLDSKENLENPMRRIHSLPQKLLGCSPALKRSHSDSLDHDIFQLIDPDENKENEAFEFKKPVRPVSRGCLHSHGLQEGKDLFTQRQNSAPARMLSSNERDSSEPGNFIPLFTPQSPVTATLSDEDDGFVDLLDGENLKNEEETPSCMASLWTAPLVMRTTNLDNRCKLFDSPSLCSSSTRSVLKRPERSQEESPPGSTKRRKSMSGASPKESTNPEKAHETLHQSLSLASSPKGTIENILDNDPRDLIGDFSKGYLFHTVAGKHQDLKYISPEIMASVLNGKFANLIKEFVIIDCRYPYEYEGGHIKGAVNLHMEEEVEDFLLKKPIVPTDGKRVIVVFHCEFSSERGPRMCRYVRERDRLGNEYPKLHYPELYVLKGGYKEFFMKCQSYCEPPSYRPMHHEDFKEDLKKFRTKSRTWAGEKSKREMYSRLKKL
How it was run: (§3)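 Test concentration 100 µM. Fluorescence (ex 475 / em 510 nm) read every 20 min for 2 h at 30 °C. Residual activity expressed relative to DMSO set at 100%.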

HCT-116 [11] = assay: Induction of apoptosis in human HCT116 cells assessed as increase in release of cytochrome C into cytosol by Western blotting; assay type: functional, cell-based; how it was run: as §2
HCT-116 [12] = assay: Induction of apoptosis in human HCT116 cells assessed as increase in p53 level at 50 uM from 8 to 48 hrs by Western blotting; assay type: functional, cell-based
How it was run: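 HCT116 cells exposed to 50 µM for 8, 24 and 48 h, with 0.05% DMSO control. Lysates run on SDS-PAGE and blotted with anti-p53 (DO-1) at 1:1000 for 1 h at room temperature. GAPDH used as loading control.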

HCT-116 [13] = assay: Cytotoxicity against human HCT116 cells expressing p53 assessed as reduction in cell viability at 50 uM after 24 hrs by MTT assay; assay type: functional; how it was run: as §1
HCT-116 [14] = assay: Cytotoxicity against human HCT116 cells expressing p53 assessed as reduction in cell viability at 25 uM after 24 hrs by MTT assay; assay type: functional; how it was run: as §1
HCT-116 [15] = assay: Cell cycle arrest in human HCT116 cells assessed as accumulation at subG1 phase at 50 uM after 24 hrs using propidium iodide staining by cytofluorometry (reference value: 1.8%); assay type: functional
[16] = biological target: T2, M-phase inducer phosphatase 3 (Homo sapiens) (UniProt P30307); assay: Inhibition of recombinant human GST-tagged cdc25C phosphatase activity using 3-O-methyl fluorescein phosphate at 100 uM; how it was run: as §3
T2 sequence (whole entry): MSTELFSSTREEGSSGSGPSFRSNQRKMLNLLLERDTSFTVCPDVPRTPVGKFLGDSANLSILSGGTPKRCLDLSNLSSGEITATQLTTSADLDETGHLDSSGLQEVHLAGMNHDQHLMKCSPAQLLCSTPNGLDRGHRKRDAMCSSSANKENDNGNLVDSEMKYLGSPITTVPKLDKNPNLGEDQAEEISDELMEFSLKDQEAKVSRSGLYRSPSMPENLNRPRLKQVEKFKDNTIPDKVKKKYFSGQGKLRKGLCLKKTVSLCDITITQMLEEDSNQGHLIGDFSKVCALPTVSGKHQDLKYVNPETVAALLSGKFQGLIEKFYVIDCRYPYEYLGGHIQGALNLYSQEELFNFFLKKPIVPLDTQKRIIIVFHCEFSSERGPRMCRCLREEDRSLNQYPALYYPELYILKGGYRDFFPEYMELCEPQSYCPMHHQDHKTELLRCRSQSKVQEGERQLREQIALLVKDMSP

HCT-116 [17] = assay: Cell cycle arrest in human HCT116 cells assessed as accumulation at S phase at 50 uM after 24 hrs using propidium iodide staining by cytofluorometry (reference value: 4.91%); assay type: functional
HCT-116 [18] = assay: Induction of apoptosis in NAC treated human HCT116 cells assessed as PARP cleavage at 50 uM treated 0.5 hrs before NAC challenge measured after 24 to 72 hrs by Western blotting; assay type: functional, cell-based
How it was run: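 HCT116 cells pretreated with 5 mM NAC (water stock) for 0.5 h, then exposed to 50 µM for 24, 48 and 72 h. Cells lysed in RIPA with protease inhibitors. 75 µg protein run on 7.5% SDS-PAGE and blotted to PVDF. PARP probed at 1:1000 overnight at 4 °C. Nucleolin or GAPDH used as loading control.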

HCT-116 [19] = assay: Cytotoxicity against human HCT116 cells expressing p53 assessed as reduction in cell viability at 50 uM by MTT assay; assay type: functional, cell-based; conditions: TDE = time-dependent effect; how it was run: as §1
HCT-116 [20] = assay: Induction of apoptosis in human HCT116 cells assessed as increase in gammaH2AX level at 50 uM from 24 to 72 hrs by Western blotting; assay type: functional, cell-based
HCT-116 [21] = assay: Cell cycle arrest in human HCT116 cells assessed as accumulation at G2/M phase at 50 uM after 24 hrs using propidium iodide staining by cytofluorometry (reference value: 23.45%); assay type: functional
HCT-116 [22] = assay: Cell cycle arrest in human HCT116 cells assessed as accumulation at S phase at 25 uM after 24 hrs using propidium iodide staining by cytofluorometry (reference value: 4.91%); assay type: functional
HCT-116 [23] = assay: Induction of apoptosis in human HCT116 cells assessed as decrease in cdc25C level at 50 uM by Western blotting; assay type: functional, cell-based; conditions: TDE = time-dependent effect
HCT-116 [24] = assay: Cytotoxicity against human HCT116 cells expressing p53 assessed as reduction in cell viability after 24 hrs by MTT assay; assay type: functional, cell-based; how it was run: as §1
HCT-116 [25] = assay: Cell cycle arrest in human HCT116 cells assessed as accumulation at subG1 phase at 25 uM after 24 hrs using propidium iodide staining by cytofluorometry (reference value: 1.8%); assay type: functional
HCT-116 [26] = assay: Induction of apoptosis in human HCT116 cells assessed as PARP cleavage at 50 uM from 24 to 48 hrs by Western blotting; assay type: functional, cell-based
How it was run: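 HCT116 cells (McCoy's 5A, 10% FCS, 37 °C, 5% CO2) exposed to 50 µM compound (DMSO stock; 0.05% DMSO control) for 24, 48 and 72 h. Total extract in RIPA buffer with protease inhibitors, 75 µg protein run on 7.5% SDS-PAGE, blotted to PVDF. Anti-PARP 1:1000 overnight at 4 °C. 116 kDa full-length and 89 kDa cleaved bands scored. Nucleolin as loading control.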

HCT-116 [27] = assay: Cytotoxicity against human HCT116 cells expressing p53 assessed as reduction in cell viability at 50 uM from 24 to 48 hrs by MTT assay; assay type: functional, cell-based; how it was run: as §1
LNCaP = assay: Induction of apoptosis in human LNCAP cells assessed as increase in caspase 3/7 activation at 20 ug/ml after 24 hrs by Western blotting; assay type: functional, cell-based
How it was run: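 LNCaP cells grown in RPMI 1640 with 10% FCS, then treated with 20 µg/ml doxorubicin (water stock) for 24 h or left untreated. Lysates run on 12.5% SDS-PAGE and probed for full-length and cleaved caspase 3.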

| Compound | inhibition [10] | inhibition [16] | Activity (HCT-116 [1]) | Activity (HCT-116 [2]) | viability at 50 µM (HCT-116 [5]) | Activity (HCT-116 [12]) | Activity (HCT-116 [13]) | Activity (HCT-116 [14]) | Activity (HCT-116 [19]) | Activity (HCT-116 [20]) | Activity (HCT-116 [24]) | Activity (HCT-116 [26]) | Activity (HCT-116 [27]) | other results |
| --- | --- | --- | --- | --- | --- | --- | --- | --- | --- | --- | --- | --- | --- | --- |
| C=CCSSSSCC=C |  |  |  |  |  |  |  |  |  |  |  |  | Active |  |
| C=CCSSCC=C |  |  |  |  |  |  |  |  |  |  |  | Active | Active |  |
| COc1cccc2c1C(=O)c1c(O)c3c(c(O)c1C2=O)C[C@@](O)(C(=O)CO)C[C@@H]3O[C@H]1C[C@H](N)[C@H](O)[C@H](C)O1 |  |  |  |  |  |  |  |  |  |  |  |  |  | Activity (LNCaP): Active |

More lines, main results first:

| inhibition [10] | inhibition [16] | Compound | Activity (HCT-116 [1]) | Activity (HCT-116 [2]) | viability at 50 µM (HCT-116 [5]) | Activity (HCT-116 [12]) | Activity (HCT-116 [13]) | Activity (HCT-116 [14]) | Activity (HCT-116 [19]) | Activity (HCT-116 [20]) | Activity (HCT-116 [24]) | Activity (HCT-116 [26]) | Activity (HCT-116 [27]) | other results |
| --- | --- | --- | --- | --- | --- | --- | --- | --- | --- | --- | --- | --- | --- | --- |
| Active | Active | COc1ccc2c(CSSSCc3cc(=O)oc4cc(OC)ccc34)cc(=O)oc2c1 | Active | Active | 20% | Active | 50% | 22% | tde | Active | Dose-dependent effect |  |  | Activity (HCT-116 [3]): 14.33%; Activity (HCT-116 [4]): tde; Activity (HCT-116 [6]): 66.07%; Activity (HCT-116 [7]): tde; Activity (HCT-116 [8]): 13.59%; Activity (HCT-116 [9]): Active; Activity (HCT-116 [11]): Active; Activity (HCT-116 [15]): 10.43%; Activity (HCT-116 [17]): 3.9%; Activity (HCT-116 [18]): inactive; Activity (HCT-116 [21]): 63.19%; Activity (HCT-116 [22]): 4.61%; Activity (HCT-116 [23]): tde; Activity (HCT-116 [25]): 12.28% |
| Active | Active | COc1cc(N(C)C)cc(CN(C)CCc2ccc([N+](=O)[O-])cc2)c1O |  |  |  |  |  |  |  |  |  |  |  |  |
| Active | Active | COc1ccc2c(CSSCc3cc(=O)oc4cc(OC)ccc34)cc(=O)oc2c1 | Active | Active | 20% | Active | 50% | 30% | tde | Active | Dose-dependent effect | Active | Active |  |
